Test results published in paper PMC11850876 (Scientific Reports, 2025).
Read-outs that look alike come from different tables or passages of the source.

Key:
[1] = test system: healthy human breast epithelial (MCF-10 A) cell line; assay: MTT cytotoxicity assay, MCF-10 A; assay type: cell-based
Procedure, shortened: (§1)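 Cells came from the Pasteur Institute, Tehran, and were seeded at 5 × 10^4 cells/well. After 24 h, four concentrations of test compound were added in triplicate, with medium-only and 0.5% DMSO controls. Exposure was 48 and 72 h. MTT formazan was dissolved in DMSO and read at 570 nm. IC50 was taken from % inhibition (mean ± SD, n=3). SI = IC50 MCF-10 A / IC50 MCF-7.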

[2] = test system: MCF-7 breast cancer cell line; assay: MTT cytotoxicity assay, MCF-7; assay type: cell-based, human; settings: for IC50: Homo sapiens; for Selectivity Index (SI) 48 h: IC50 MCF-10 A / IC50 MCF-7, 48 h; for Selectivity Index (SI) 72 h: IC50 MCF-10 A / IC50 MCF-7, 72 h
Procedure, shortened: as §1

[3] = DPPH radical scavenging assay; settings: read-out: DPPH radical scavenging IC50 ± SD; DPPH 0.1 mM in MeOH, 60 min, 517 nm
Procedure, shortened: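 Each test compound was prepared at 1.0 mg/mL in DMSO and mixed 1:1 by volume with 0.1 mM DPPH in MeOH. The mixture was kept in the dark at RT for 60 min. Absorbance was read at 517 nm against a DPPH control. % scavenging = (Abs control − Abs sample)/Abs control × 100.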

[4] = 48 h, read-out: IC50 ±SD MCF-10 A 48 h
[5] = 72 h, read-out: IC50 ±SD MCF-10 A 72 h
[6] = MCF7, 48 h, read-out: IC50 ±SD MCF-7 48 h
[7] = MCF7, 72 h, read-out: IC50 ±SD MCF-7 72 h

SMILES | IC50 [1, 4] | IC50 [1, 5] | IC50 [2, 6] | IC50 [2, 7] | Selectivity Index (SI) 48 h [2] | Selectivity Index (SI) 72 h [2] | IC50 [3]
NS(=O)(=O)c1ccc(/N=N/c2ccc(O)c(/C=N/c3ccc(O)cc3)c2)cc1 [Compound 3a, 4-((E)-(4-hydroxy-3-((E)-((4-hydroxyphenyl)imino)methyl)phenyl)diazenyl)benzenesulfonamide] | 11.18 ± 0.012 µM | 1.98 ± 0.002 µM | 10.9 ± 0.005 µM | 9.49 ± 0.012 µM | 1.02 | 0.20 | 13.2 ± 0.74 µM
NS(=O)(=O)c1ccc(/N=N/c2ccc(O)c(/C=N/c3ccccc3O)c2)cc1 [Compound 3c, 4-((E)-(4-hydroxy-3-((E)-((2hydroxyphenyl)imino)methyl)phenyl)diazenyl)benzenesulfonamide] | 16.82 ± 0.01 µM | 2.23 ± 0.001 µM | 21.16 ± 0.014 µM | 9.26 ± 0.002 µM | 0.79 | 0.24 | 13.6 ± 0.95 µM
COc1ccc(/N=C/c2cc(/N=N/c3ccc(S(N)(=O)=O)cc3)ccc2O)cc1 [Compound 3f, 4-((E)-(4-hydroxy-3-((E)-((4-methoxyphenyl)imino)methyl)phenyl)diazenyl)benzenesulfonamid] | 11.01 ± 0.016 µM | 2.67 ± 0.009 µM | 8.94 ± 0.013 µM | 7.62 ± 0.018 µM | 1.23 | 0.35 | 14 ± 1.45 µM
NC(=S)N/N=C/c1cc(/N=N/c2ccc(S(N)(=O)=O)cc2)ccc1O [Compound 3j, 2-((E)-2-hydroxy-5-((E)-(4-sulfamoylphenyl)diazenyl)benzylidene)hydrazine-1-carbothioamide] | 17.43 ± 0.019 µM | 11.26 ± 0.008 µM | 6.52 ± 0.007 µM | 5.27 ± 0.006 µM | 2.67 | 2.13 | 12.4 ± 0.55 µM
COc1cccc2c1C(=O)c1c(O)c3c(c(O)c1C2=O)C[C@@](O)(C(=O)CO)C[C@@H]3O[C@H]1C[C@H](N)[C@H](O)[C@H](C)O1 [Doxorubicin, reference compound] | 13.2 ± 0.1 µM | 2.85 ± 0.1 µM | 3.42 ± 0.1 µM | 0.68 ± 0.1 µM | 3.86 | 4.20 | –
O=C1O[C@H]([C@@H](O)CO)C(O)=C1O [ascorbic acid, reference compound] | – | – | – | – | – | – | 13.6 ± 0.38 µM
